Measured values as given in BindingDB's records for PubMed 19295546 (Mayo Clinic).

What was measured:
[1] = molecular target: T1, Signal transducer and activator of transcription 5A (Homo sapiens, UniProt P42229); test: Inhibition of STAT5 phosphorylation in human HEL cells by Western blot analysis
T1 sequence (P42229 whole entry): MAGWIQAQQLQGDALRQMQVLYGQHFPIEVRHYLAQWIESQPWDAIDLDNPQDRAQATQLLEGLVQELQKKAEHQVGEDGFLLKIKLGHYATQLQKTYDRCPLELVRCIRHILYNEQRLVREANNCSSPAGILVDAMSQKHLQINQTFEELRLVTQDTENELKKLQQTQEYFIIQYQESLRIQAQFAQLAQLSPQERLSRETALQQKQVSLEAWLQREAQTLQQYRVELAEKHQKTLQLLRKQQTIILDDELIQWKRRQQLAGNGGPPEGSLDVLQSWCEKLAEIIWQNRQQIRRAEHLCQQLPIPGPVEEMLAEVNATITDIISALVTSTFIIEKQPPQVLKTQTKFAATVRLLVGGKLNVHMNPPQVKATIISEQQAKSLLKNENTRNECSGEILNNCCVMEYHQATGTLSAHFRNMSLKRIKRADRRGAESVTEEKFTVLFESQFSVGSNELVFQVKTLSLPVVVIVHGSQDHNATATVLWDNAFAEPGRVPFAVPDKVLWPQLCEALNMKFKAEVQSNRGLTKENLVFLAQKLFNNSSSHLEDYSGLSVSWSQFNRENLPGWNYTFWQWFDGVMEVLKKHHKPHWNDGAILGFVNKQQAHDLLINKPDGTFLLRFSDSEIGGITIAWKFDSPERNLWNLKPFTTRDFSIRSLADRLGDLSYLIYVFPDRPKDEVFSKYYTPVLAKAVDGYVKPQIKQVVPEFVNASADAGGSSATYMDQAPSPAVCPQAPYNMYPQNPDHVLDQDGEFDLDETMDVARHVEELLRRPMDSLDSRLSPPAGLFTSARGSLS
How it was run: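 HEL cells were starved overnight in RPMI with 1% FCS, then exposed to compound for 2 h at 37 °C. Cells were lysed in RIPA buffer (50 mM HEPES pH 7.4, 150 mM NaCl, 1% Triton X-100, deoxycholate, 0.1% SDS) with protease and phosphatase inhibitors. Protein was quantified by Bradford assay and blots were developed by chemiluminescence. Membranes were stripped and reprobed for total STAT5.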

[2] = molecular target: Signal transducer and activator of transcription 3 (Homo sapiens, UniProt P40763); test: Inhibition of STAT3 phosphorylation in human HEL cells by Western blot analysis
Chain of Signal transducer and activator of transcription 3 (P40763 whole entry): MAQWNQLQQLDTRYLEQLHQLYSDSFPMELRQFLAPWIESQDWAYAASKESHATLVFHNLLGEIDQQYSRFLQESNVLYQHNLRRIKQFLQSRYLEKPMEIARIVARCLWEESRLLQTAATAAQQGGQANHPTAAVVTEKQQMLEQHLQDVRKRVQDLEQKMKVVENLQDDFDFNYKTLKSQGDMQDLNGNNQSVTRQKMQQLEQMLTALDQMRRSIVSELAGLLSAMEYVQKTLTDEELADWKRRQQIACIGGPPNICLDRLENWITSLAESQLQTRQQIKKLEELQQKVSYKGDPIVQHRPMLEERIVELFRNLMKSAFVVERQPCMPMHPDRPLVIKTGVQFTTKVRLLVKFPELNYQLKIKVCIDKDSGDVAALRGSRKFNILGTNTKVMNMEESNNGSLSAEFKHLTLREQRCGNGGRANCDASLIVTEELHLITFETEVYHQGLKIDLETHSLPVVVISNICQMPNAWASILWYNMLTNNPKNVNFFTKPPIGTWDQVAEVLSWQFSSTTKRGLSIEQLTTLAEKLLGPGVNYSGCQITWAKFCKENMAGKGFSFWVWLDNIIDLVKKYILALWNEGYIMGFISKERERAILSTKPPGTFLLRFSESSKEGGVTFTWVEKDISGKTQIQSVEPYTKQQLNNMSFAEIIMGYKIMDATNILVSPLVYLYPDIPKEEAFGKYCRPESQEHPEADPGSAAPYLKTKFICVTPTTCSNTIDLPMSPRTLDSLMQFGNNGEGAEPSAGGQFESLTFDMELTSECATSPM

[3] = molecular target: 3-phosphoinositide-dependent protein kinase 1 (PDPK1) (Homo sapiens) (UniProt O15530); test: Inhibition of PDK1 (unknown origin)

N#CCNC(=O)c1ccc(-c2ccnc(Nc3ccc(N4CCOCC4)cc3)n2)cc1 [N-(cyanomethyl)-4-(2-(4-morpholinophenylamino)pyrimidin-4-yl)benzamide]
IC50 [1]: 400 nM | IC50 [2]: 2500 nM | IC50 [3]: > 1000 nM
